ChEMBL document CHEMBL1156846, “Remote functionalization of SCH 39166: discovery of potent and selective benzazepine dopamine D1 receptor antagonists” (Bioorg Med Chem Lett, 2010)

Assays:
D(2) dopamine receptor = D(2) dopamine receptor (Homo sapiens, UniProt P14416); assay: Displacement of [3H]methylspiperon from dopamine D2 receptor expressed in mouse LTK cells by scintillation counting; format: cell-based
D(1A) dopamine receptor = D(1A) dopamine receptor (Homo sapiens, UniProt P21728); assay: Displacement of [3H]SCh23390 from dopamine D1 receptor expressed in mouse LTK cells by scintillation counting; format: cell-based
Rattus norvegicus = assay: AUC (0 to 6 hrs) in Sprague-Dawley rat at 10 mg/kg, po; format: ADME, organism-based, Plasma; design: time < 6 hr, dose 10 mg/kg, route oral; settings: in vivo
Outline: (§1)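 Two male Sprague–Dawley rats received 10 mg/kg orally under a cassette-accelerated rapid rat protocol. Blood was sampled at several time points, and values came from pooled samples. […] Individual plasma levels were generally within ±25% of the average.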

D(4) dopamine receptor = target: T1, D(4) dopamine receptor (Homo sapiens, UniProt P21917); assay: Displacement of radioligand from dopamine D4 receptor expressed in mouse LTK cells by scintillation counting; format: cell-based
T1 sequence (P21917 whole entry): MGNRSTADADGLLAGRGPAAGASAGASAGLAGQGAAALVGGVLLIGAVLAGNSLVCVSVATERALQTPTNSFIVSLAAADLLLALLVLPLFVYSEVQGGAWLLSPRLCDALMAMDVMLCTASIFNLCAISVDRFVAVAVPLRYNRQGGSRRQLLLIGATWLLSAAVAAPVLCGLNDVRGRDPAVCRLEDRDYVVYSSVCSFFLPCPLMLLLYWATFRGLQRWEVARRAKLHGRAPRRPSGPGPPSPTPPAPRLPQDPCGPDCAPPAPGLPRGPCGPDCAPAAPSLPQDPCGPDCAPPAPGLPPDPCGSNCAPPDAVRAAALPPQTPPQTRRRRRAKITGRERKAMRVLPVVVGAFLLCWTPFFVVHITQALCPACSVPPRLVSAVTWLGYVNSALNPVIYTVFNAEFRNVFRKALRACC
Outline: (§2)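 Ki came from equilibrium radioligand binding. Bound and free radioligand were separated by rapid filtration, and bound counts were measured by liquid scintillation. Standard error was 10%, and assay-to-assay variability was under twofold.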

D(1B) dopamine receptor = D(1B) dopamine receptor (Homo sapiens, UniProt P21918); assay: Displacement of radioligand from dopamine D5 receptor expressed in mouse LTK cells by scintillation counting; format: cell-based; outline: as §2
[1] = Tmax in Sprague-Dawley rat at 10 mg/kg, po; format: ADME, organism-based; design: dose 10 mg/kg, route oral; settings: in vivo; outline: as §1
[2] = Cmax in Sprague-Dawley rat at 10 mg/kg, po; format: ADME, organism-based; design: dose 10 mg/kg, route oral; settings: in vivo; outline: as §1

D(1B) dopamine receptor, sequence (P21918 whole entry): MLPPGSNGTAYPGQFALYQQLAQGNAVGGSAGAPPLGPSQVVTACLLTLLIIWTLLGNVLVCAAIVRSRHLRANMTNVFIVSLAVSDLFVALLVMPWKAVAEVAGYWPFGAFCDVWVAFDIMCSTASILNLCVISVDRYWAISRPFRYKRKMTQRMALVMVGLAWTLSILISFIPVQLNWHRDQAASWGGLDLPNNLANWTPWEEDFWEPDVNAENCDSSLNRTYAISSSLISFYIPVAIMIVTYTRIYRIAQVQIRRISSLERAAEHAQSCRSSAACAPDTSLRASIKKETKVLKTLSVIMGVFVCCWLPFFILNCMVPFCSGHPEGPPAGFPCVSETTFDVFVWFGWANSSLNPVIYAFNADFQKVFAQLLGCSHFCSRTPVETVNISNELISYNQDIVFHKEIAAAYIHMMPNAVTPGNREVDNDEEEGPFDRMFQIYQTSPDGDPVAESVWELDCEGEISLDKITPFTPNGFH
D(2) dopamine receptor, sequence (P14416 whole entry): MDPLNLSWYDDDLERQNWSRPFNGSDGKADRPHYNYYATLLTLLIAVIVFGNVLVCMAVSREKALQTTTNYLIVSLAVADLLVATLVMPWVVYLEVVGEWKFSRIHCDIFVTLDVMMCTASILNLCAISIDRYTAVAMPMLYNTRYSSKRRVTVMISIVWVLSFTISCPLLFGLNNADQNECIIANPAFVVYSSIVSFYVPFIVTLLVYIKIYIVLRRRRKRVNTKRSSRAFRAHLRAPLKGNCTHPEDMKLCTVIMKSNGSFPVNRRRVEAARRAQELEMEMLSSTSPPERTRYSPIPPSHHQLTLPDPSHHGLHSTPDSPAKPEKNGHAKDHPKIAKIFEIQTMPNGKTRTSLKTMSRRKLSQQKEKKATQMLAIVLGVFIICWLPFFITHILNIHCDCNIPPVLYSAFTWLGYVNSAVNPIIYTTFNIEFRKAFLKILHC
D(1A) dopamine receptor, sequence (P21728 whole entry): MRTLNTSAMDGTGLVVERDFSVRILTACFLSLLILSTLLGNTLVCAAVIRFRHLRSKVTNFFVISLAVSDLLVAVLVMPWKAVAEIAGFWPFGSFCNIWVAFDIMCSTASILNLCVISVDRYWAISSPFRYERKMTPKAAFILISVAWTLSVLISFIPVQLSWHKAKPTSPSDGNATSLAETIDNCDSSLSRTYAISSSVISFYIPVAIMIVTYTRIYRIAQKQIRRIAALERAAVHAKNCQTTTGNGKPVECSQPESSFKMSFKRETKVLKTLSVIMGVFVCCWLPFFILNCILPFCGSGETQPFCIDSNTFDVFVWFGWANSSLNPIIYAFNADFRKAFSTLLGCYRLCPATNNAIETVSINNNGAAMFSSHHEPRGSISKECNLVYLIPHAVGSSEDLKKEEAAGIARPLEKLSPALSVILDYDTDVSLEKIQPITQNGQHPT

Ki (D(2) dopamine receptor) [nM] | Ki (D(1A) dopamine receptor) [nM] | AUC (Rattus norvegicus) [µg·h/mL] | Ki (D(4) dopamine receptor) [nM] | Ki (D(1B) dopamine receptor) [nM] | Tmax [1] [h] | Cmax [2] [ng/mL] | SMILES
312 | 0.9 |  |  |  |  |  | CN1CCc2cc(Cl)c(O)cc2[C@H]2c3cccc(-c4cc(F)cc(F)c4)c3CC[C@@H]21
12 | 0.7 |  |  |  |  |  | CN(C)c1ccc(-c2cccc3c2CC[C@H]2[C@H]3c3cc(O)c(Cl)cc3CCN2C)cc1
51 | 0.6 |  |  |  |  |  | CN1CCc2cc(Cl)c(O)cc2[C@H]2c3cccc(-c4ccc5[nH]ccc5c4)c3CC[C@@H]21
93 |  | 353 | 10000 | 1.9 | 2 | 90 | CN1CCc2cc(Cl)c(O)cc2[C@H]2c3cccc(-c4cccs4)c3CC[C@@H]21
223 | 0.4 |  |  |  |  |  | CN1CCc2cc(Cl)c(O)cc2[C@H]2c3cccc(-c4cccc(F)c4)c3CC[C@@H]21
584 | 0.6 |  | 10000 | 3.4 |  |  | CN1CCc2cc(Cl)c(O)cc2[C@H]2c3cccc(-c4cccc(C#N)c4)c3CC[C@@H]21
923 | 2.3 |  | 4830 | 3.7 |  |  | COC(=O)c1cccc2c1CC[C@H]1[C@H]2c2cc(O)c(Cl)cc2CCN1C
420 | 38 |  |  |  |  |  | CN1CCc2cc(Cl)c(O)cc2[C@H]2c3cccc(C(=O)O)c3CC[C@@H]21
1370 | 3.1 |  | 10000 | 26.9 |  |  | CN1CCc2cc(Cl)c(O)cc2[C@H]2c3cccc(N4CCCC4=O)c3CC[C@@H]21
1650 | 2 |  | 6280 | 7.4 |  |  | CN1CCc2cc(Cl)c(O)cc2[C@H]2c3cccc(CO)c3CC[C@@H]21
483 | 4.4 |  | 7510 | 22 |  |  | CO/N=C/c1cccc2c1CC[C@H]1[C@H]2c2cc(O)c(Cl)cc2CCN1C
69 | 0.2 |  | 8340 | 2.5 |  |  | CN1CCc2cc(Cl)c(O)cc2[C@H]2c3cccc(/C=N/OCc4ccccc4)c3CC[C@@H]21
79 |  |  |  |  |  |  | CN1CCc2cc(Cl)c(O)cc2[C@H]2c3cccc(-c4ccccc4)c3CC[C@@H]21
1690 | 3 |  | 10000 | 7.5 |  |  | CN1CCc2cc(Cl)c(O)cc2[C@H]2c3cccc(Br)c3CC[C@@H]21
550 | 0.7 | 76 | 10000 | 6.2 | 2 | 18 | COc1ccc(-c2cccc3c2CC[C@H]2[C@H]3c3cc(O)c(Cl)cc3CCN2C)cc1
1330 | 2.8 |  | 10000 | 89 |  |  | CN1CCc2cc(Cl)c(O)cc2[C@H]2c3cccc(C#N)c3CC[C@@H]21
89 | 0.7 |  |  |  |  |  | CN1CCc2cc(Cl)c(O)cc2[C@H]2c3cccc(-c4ccc(CO)cc4)c3CC[C@@H]21
1370 | 2.6 |  | 5970 | 3.3 |  |  | CN1CCc2cc(Cl)c(O)cc2[C@H]2c3cccc(C=O)c3CC[C@@H]21
1610 | 2.3 |  |  |  |  |  | CN1CCc2cc(Cl)c(O)cc2[C@H]2c3cccc(-c4cccc(OC(F)(F)F)c4)c3CC[C@H]21
217 | 1.8 |  | 5890 | 10 |  |  | CCO/N=C/c1cccc2c1CC[C@H]1[C@H]2c2cc(O)c(Cl)cc2CCN1C
882 | 1.6 |  | 4370 | 3.3 |  |  | CN1CCc2cc(Cl)c(O)cc2[C@H]2c3cccc(/C=N/O)c3CC[C@@H]21
756 |  | 75 | 5060 | 10.5 | 0.5 | 43 | CN1CCc2cc(Cl)c(O)cc2[C@H]2c3cccc(-c4ccncc4)c3CC[C@@H]21
618 | 0.6 |  | 10000 | 4.7 |  |  | CN1CCc2cc(Cl)c(O)cc2[C@H]2c3cccc(-c4cccc([N+](=O)[O-])c4)c3CC[C@@H]21
124 | 1 |  | 10000 | 2.1 |  |  | CN1CCc2cc(Cl)c(O)cc2[C@H]2c3cccc(/C=N/Oc4ccccc4)c3CC[C@@H]21

SMILES | Ki (D(2) dopamine receptor) [nM] | Ki (D(1A) dopamine receptor) [nM] | AUC (Rattus norvegicus) [µg·h/mL] | Ki (D(4) dopamine receptor) [nM] | Ki (D(1B) dopamine receptor) [nM] | Tmax [1] [h] | Cmax [2] [ng/mL]
CN1CCc2cc(Cl)c(O)cc2[C@H]2c3cccc(O)c3CC[C@@H]21 | 440 |  |  | 3990 | 1.4 |  | 
CN1CCc2cc(Cl)c(O)cc2[C@H]2c3ccccc3CC[C@@H]21 [ECOPIPAM] |  |  | 156 | 5520 | 2 |  | 
